Assay results taken from ChEMBL document CHEMBL1177846, “Benzylidene/2-chlorobenzylidene hydrazides: synthesis, antimicrobial activity, QSAR studies and antiviral evaluation” (Eur J Med Chem, 2010).
Calls of active or inactive are those of the source. The calls are words filed in the database; no cut-off is given here.

Legend:
[1] = system: Human alphaherpesvirus 1; experiment: Antiviral activity against acyclovir-resistant […] kinase-deficient HSV1 KOS infected in human HEL cells assessed as inhibition of virus-induced cytopathic effect after 3 days by MTS assay; format: functional, organism-based
In short: (§1)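 Confluent cell monolayers were infected with 100 CCID50 of virus and allowed 2 h adsorption at 37 °C. Virus was then removed and serial compound dilutions were added. Cultures were incubated at 37 °C for 3 days, until CPE was complete in the untreated virus control. EC50 was the concentration giving 50% inhibition of virus-induced CPE, by visual score or by MTS formazan cell viability.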

[2] = system: Escherichia coli; experiment: Antibacterial activity against Escherichia coli after 24 hrs by serial dilution method; format: functional
[3] = system: Human alphaherpesvirus 2; experiment: Antiviral activity against Herpes simplex virus 2 G infected in human HEL cells assessed as inhibition of virus-induced cytopathic effect after 3 days by MTS assay; format: functional, organism-based; conditions: strain G; in short: as §1
[4] = system: Coxsackievirus B4; experiment: Antiviral activity against Coxsackie virus B4 infected in african green monkey Vero cells assessed as inhibition of virus-induced cytopathic effect after 3 days by MTS assay; format: functional, organism-based; in short: as §1
[5] = system: Feline coronavirus; experiment: Antiviral activity against Feline caronavirus infected in […] cells assessed as inhibition of virus-induced cytopathic effect after 3 days by MTS assay; format: functional, organism-based; in short: as §1
[6] = system: Vesicular stomatitis virus; experiment: Antiviral activity against VSV infected in human HEL cells assessed as inhibition of virus-induced cytopathic effect after 3 days by MTS assay; format: functional, organism-based; in short: as §1
[7] = system: Vaccinia virus; experiment: Antiviral activity against Vaccinia virus infected in human HEL cells assessed as inhibition of virus-induced cytopathic effect after 3 days by MTS assay; format: functional, organism-based; conditions: Orthopoxvirus vaccinia; in short: as §1
[8] = system: Influenza B virus; experiment: Antiviral activity against influenza B virus infected in MDCK cells assessed as inhibition of virus-induced cytopathic effect after 3 days by MTS assay; format: functional, organism-based; in short: as §1
[9] = system: Staphylococcus aureus; experiment: Antibacterial activity against Staphylococcus aureus after 24 hrs by serial dilution method; format: functional
[10] = system: Human alphaherpesvirus 1; experiment: Antiviral activity against Herpes simplex virus 1 KOS infected in human HEL cells assessed as inhibition of virus-induced cytopathic effect after 3 days by MTS assay; format: functional, organism-based; in short: as §1
[11] = system: Influenza A virus; experiment: Antiviral activity against influenza A virus H3N2 infected in MDCK cells assessed as inhibition of virus-induced cytopathic effect after 3 days by MTS assay; format: functional, organism-based; in short: as §1
[12] = system: Mammalian orthoreovirus 1; experiment: Antiviral activity against Reovirus 1 infected in african green monkey Vero cells assessed as inhibition of virus-induced cytopathic effect after 3 days by MTS assay; format: functional, organism-based; in short: as §1
[13] = system: Bacillus subtilis; experiment: Antibacterial activity against Bacillus subtilis after 24 hrs by serial dilution method; format: functional
[14] = system: Aspergillus niger; experiment: Antifungal activity against Aspergillus niger after 7 days by serial dilution method; format: functional
[15] = system: Candida albicans; experiment: Antifungal activity against Candida albicans after 48 hrs by serial dilution method; format: functional
In short: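 Serial compound dilutions in Sabouraud dextrose broth (tube dilution), incubated 37 °C for 48 h. MIC was read as the lowest concentration with no growth.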

[16] = system: Punta Toro virus; experiment: Antiviral activity against Punta toro virus infected in african green monkey Vero cells assessed as inhibition of virus-induced cytopathic effect after 3 days by MTS assay; format: functional, organism-based; in short: as §1
[17] = system: Sindbis virus; experiment: Antiviral activity against Simbidis virus infected in african green monkey Vero cells assessed as inhibition of virus-induced cytopathic effect after 3 days by MTS assay; format: functional, organism-based; in short: as §1
[18] = system: Influenza A virus; experiment: Antiviral activity against influenza A virus H1N1 infected in MDCK cells assessed as inhibition of virus-induced cytopathic effect after 3 days by MTS assay; format: functional, organism-based; in short: as §1
[19] = system: Human respirovirus 3; experiment: Antiviral activity against Parainfluenza 3 virus infected in african green monkey Vero cells assessed as inhibition of virus-induced cytopathic effect after 3 days by MTS assay; format: functional, organism-based; in short: as §1
[20] = system: Felid alphaherpesvirus 1; experiment: Antiviral activity against Feline herpesvirus 1 infected in […] cells assessed as inhibition of virus-induced cytopathic effect after 3 days by MTS assay; format: functional, organism-based; in short: as §1

For `C/C=C/C=C/C(=O)N/N=C/c1ccccc1`, the inhibition [1] was “inactive”, the MBC [2] was 0.058 uM/ml and the inhibition [3] was “inactive”. For the same compound, the inhibition [4] was “inactive”, the inhibition [5] was “inactive” and the inhibition [6] was “inactive”. For the same compound, the inhibition [7] was “inactive”, the inhibition [8] was “inactive” and the MBC [9] was >0.233 uM/ml. The inhibition [10] was “inactive”, the inhibition [11] was “inactive” and the inhibition [12] was “inactive”. The MBC [13] was >0.233 uM/ml, the “-logMIC” value [14] was 1.54 and the MFC [14] was >0.233 uM/ml. For the same compound, the “-logMIC” value [15] was 0.93, the MFC [15] was >0.233 uM/ml and the inhibition [16] was “inactive”. For the same compound, the inhibition [17] was “inactive”, the inhibition [18] was “inactive” and the inhibition [19] was “inactive”. The inhibition [20] was “inactive”.
For `O=C(/C=C/c1ccccc1)N/N=C/c1ccccc1`, the inhibition [1] was “inactive”, the MBC [2] was 0.05 uM/ml and the inhibition [3] was “inactive”. The inhibition [4] was “inactive”, the inhibition [5] was “inactive” and the inhibition [6] was “inactive”. The inhibition [7] was “inactive”, the inhibition [8] was “inactive” and the MBC [9] was >0.2 uM/ml. The inhibition [10] was “inactive”, the inhibition [11] was “inactive” and the inhibition [12] was “inactive”. The MBC [13] was >0.2 uM/ml, the “-logMIC” value [14] was 1.6 and the MFC [14] was >0.2 uM/ml. For the same compound, the MFC [15] was >0.2 uM/ml, the inhibition [16] was “inactive” and the inhibition [17] was “inactive”. The inhibition [18] was “inactive”, the inhibition [19] was “inactive” and the inhibition [20] was “inactive”.
For `Cc1ccc(C(=O)N/N=C/c2ccccc2)cc1`, the inhibition [1] was “inactive”, the MBC [2] was 0.052 uM/ml and the inhibition [3] was “inactive”. The inhibition [4] was “inactive”, the inhibition [5] was “inactive” and the inhibition [6] was “inactive”. For the same compound, the inhibition [7] was “inactive”, the inhibition [8] was “inactive” and the MBC [9] was >0.21 uM/ml. The inhibition [10] was “inactive”, the inhibition [11] was “inactive” and the inhibition [12] was “inactive”. For the same compound, the MBC [13] was 0.21 uM/ml, the “-logMIC” value [14] was 1.88 and the MFC [14] was >0.21 uM/ml. For the same compound, the MFC [15] was >0.21 uM/ml, the inhibition [16] was “inactive” and the inhibition [17] was “inactive”. For the same compound, the inhibition [18] was “inactive”, the inhibition [19] was “inactive” and the inhibition [20] was “inactive”.
With `CCCCCCCCCCCCCCCC(=O)N/N=C/c1ccccc1Cl` the inhibition [1] was “inactive”, the MBC [2] was 0.031 uM/ml and the inhibition [3] was “inactive”. For the same compound, the inhibition [4] was “inactive”, the inhibition [5] was “inactive” and the inhibition [6] was “inactive”. For the same compound, the inhibition [7] was “inactive”, the inhibition [8] was “inactive” and the “-logMIC” value [9] was 1.5. The MBC [9] was >0.127 uM/ml, the inhibition [10] was “inactive” and the inhibition [11] was “inactive”. The inhibition [12] was “inactive”, the “-logMIC” value [13] was 1.49 and the MBC [13] was 0.031 uM/ml. The “-logMIC” value [14] was 1.27, the MFC [14] was >0.127 uM/ml and the “-logMIC” value [15] was 2.1. The MFC [15] was >0.127 uM/ml, the inhibition [16] was “inactive” and the inhibition [17] was “inactive”. For the same compound, the inhibition [18] was “inactive”, the inhibition [19] was “inactive” and the inhibition [20] was “inactive”.
With `CCCCCCCCCCCCCCCCCC(=O)N/N=C/c1ccccc1` the inhibition [1] was “inactive”, the “-logMIC” value [2] was 1.79 and the MBC [2] was 0.064 uM/ml. For the same compound, the inhibition [3] was “inactive”, the inhibition [4] was “inactive” and the inhibition [5] was “inactive”. The inhibition [6] was “inactive”, the inhibition [7] was “inactive” and the inhibition [8] was “inactive”. The MBC [9] was 0.129 uM/ml, the inhibition [10] was “inactive” and the inhibition [11] was “inactive”. For the same compound, the inhibition [12] was “inactive”, the “-logMIC” value [13] was 1.49 and the MBC [13] was <0.129 uM/ml. For the same compound, the “-logMIC” value [14] was 1.2, the MFC [14] was 0.03 uM/ml and the “-logMIC” value [15] was 2.09. The MFC [15] was <0.129 uM/ml, the inhibition [16] was “inactive” and the inhibition [17] was “inactive”. The inhibition [18] was “inactive”, the inhibition [19] was “inactive” and the inhibition [20] was “inactive”.
